In ChEMBL document CHEMBL3352243, “Ligand-based virtual screening identifies a family of selective cannabinoid receptor 2 agonists” (Bioorg Med Chem, 2015):
≈ marks a conversion by molar mass, not a printed value. One block for each molecule: values may come before it.

Tests used:
Cannabinoid receptor 2 [1] = target: T1, Cannabinoid receptor 2 (Homo sapiens, UniProt P34972); test: Agonist activity at human CB2R expressed in CHO cells assessed as reduction in forskolin-induced cAMP accumulation at 3 uM by beta-galactosidase based complementation immunoassay; format: functional, cell-based; set-up: reference not given here
Procedure, shortened: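 CHO-K1 cells expressing hCB2R, 15,000 per well, incubated overnight at 37 °C, 5% CO2, then anti-cAMP antibody added. Test agent at single concentration with 20 μM forskolin (0.2% DMSO final), 30 min at 37 °C. Lysis/substrate 1 h, then EA reagent 3 h, both at rt in the dark; luminescence read and expressed as % of forskolin+solvent control wells.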
Target sequence in this assay (P34972 whole entry): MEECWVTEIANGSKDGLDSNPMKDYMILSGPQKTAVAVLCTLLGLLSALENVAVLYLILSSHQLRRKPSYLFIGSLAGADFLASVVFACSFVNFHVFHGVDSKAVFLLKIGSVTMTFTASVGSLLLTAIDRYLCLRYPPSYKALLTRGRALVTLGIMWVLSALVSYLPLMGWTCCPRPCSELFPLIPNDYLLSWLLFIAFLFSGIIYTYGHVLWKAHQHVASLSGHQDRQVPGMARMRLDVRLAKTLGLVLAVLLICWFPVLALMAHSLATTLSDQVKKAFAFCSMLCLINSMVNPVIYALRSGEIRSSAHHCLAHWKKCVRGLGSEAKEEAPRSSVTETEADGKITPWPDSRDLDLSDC

Cannabinoid receptor 2 [2] = target: T1, Cannabinoid receptor 2; test: Agonist activity at human CB2R expressed in CHO cells assessed as reduction in forskolin-induced cAMP accumulation at 1 uM by beta-galactosidase based complementation immunoassay; set-up: reference not given here
Target sequence in this assay (P34972 whole entry, looked up): as the sequence (P34972 whole entry) above

Cannabinoid receptor 2 [3] = target: T1, Cannabinoid receptor 2; test: Agonist activity at human CB2R expressed in CHO cells assessed as reduction in forskolin-induced cAMP accumulation by beta-galactosidase based complementation immunoassay; format: functional, cell-based
Procedure, shortened: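 hCB2R CHO-K1 cells plated overnight at 37 °C, 5% CO2; anti-cAMP antibody added, then compound (final 0.2% DMSO) with 20 μM forskolin for 30 min at 37 °C. Lysis/substrate 1 h, then EA detection reagent 3 h at room temperature; luminescence read and normalised to forskolin+solvent wells (100%). EC50 by 4-parameter nonlinear fit of pooled 3–4 independent experiments.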
Target sequence in this assay (P34972 whole entry): as above

[4] = Aqueous kinetic solubility of the compound at pH 7 at 37 degC by turbidimetric assay; format: physicochemical; conditions: read-out: Kinetic_solubility
Procedure, shortened: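 Turbidimetric method: DMSO dilutions added to phosphate-buffered saline pH 7.4 at final 1, 3, 10, 30, 100 μM (1% DMSO), 7 replicates per concentration. Incubated 2 h at 37 °C, then absorbance read at 620 nm. Value is the mid-point of the precipitation range between upper and lower solubility limits.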

Cannabinoid receptor 2 [5] = target: T1, Cannabinoid receptor 2; test: Displacement of [3H]WIN-55212-2 from human CB2R expressed in CHO cells; format: cell-based
Procedure, shortened: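 Membranes from CHO cells expressing hCB2R incubated with test compound and tritiated WIN-55212 (0.8 nM), 2 h, 37 °C. Non-specific binding defined with 5 μM WIN-55212. Scintillation counting of bound ligand; Ki via Cheng–Prusoff with radioligand Kd; duplicate.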
Target sequence in this assay (P34972 whole entry): as above

Cannabinoid receptor 1 [6] = target: T2, Cannabinoid receptor 1 (Homo sapiens, UniProt P21554); test: Displacement of [3H]CP55940 from human CB1R expressed in CHO cells; format: cell-based
Procedure, shortened: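 Membranes from CHO cells expressing hCB1R incubated with test compound and [3H]CP 55,940 (0.5 nM) for 2 h at 37 °C. Non-specific binding defined with 10 μM WIN-55212. Bound radioligand measured by scintillation counting. Ki from Cheng–Prusoff using radioligand Kd; run in duplicate.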

Cannabinoid receptor 1 [7] = target: T2, Cannabinoid receptor 1; test: Agonist activity at human CB1R expressed in CHO cells assessed as reduction in forskolin-induced cAMP accumulation by beta-galactosidase based complementation immunoassay; format: functional, cell-based
Procedure, shortened: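 CHO-K1 cells expressing hCB1R, 15,000 per well, incubated overnight at 37 °C, 5% CO2, then given anti-cAMP antibody. Compounds were added with 20 μM forskolin (final DMSO 0.2%) for 30 min at 37 °C. Lysis/substrate step 1 h and EA detection 3 h, both at rt in the dark, then luminescence read.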

Liver = test: Half life in mouse liver microsomes in presence of NADPH by LC-MS/MS method; format: ADME
Procedure, shortened: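 Mouse liver microsomes incubated with compound at 37 °C with NADPH. Reactions stopped with methanol containing internal standard, centrifuged, supernatant analysed by LC–MS/MS.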

T2 sequence (P21554 whole entry): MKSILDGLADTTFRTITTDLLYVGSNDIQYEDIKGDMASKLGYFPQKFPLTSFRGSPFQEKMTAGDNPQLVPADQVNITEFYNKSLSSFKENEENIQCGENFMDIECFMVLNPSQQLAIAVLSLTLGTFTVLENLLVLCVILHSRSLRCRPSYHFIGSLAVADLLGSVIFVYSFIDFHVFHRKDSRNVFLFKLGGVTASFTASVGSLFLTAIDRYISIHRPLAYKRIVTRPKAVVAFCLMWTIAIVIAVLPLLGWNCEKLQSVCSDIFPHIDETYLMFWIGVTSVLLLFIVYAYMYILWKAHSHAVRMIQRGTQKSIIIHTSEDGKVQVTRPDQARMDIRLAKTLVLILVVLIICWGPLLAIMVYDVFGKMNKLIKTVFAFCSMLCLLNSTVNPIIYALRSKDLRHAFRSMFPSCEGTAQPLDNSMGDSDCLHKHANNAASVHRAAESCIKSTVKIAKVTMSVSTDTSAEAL

Activity (Cannabinoid receptor 2 [1]): 36.7% | Activity (Cannabinoid receptor 2 [2]): 76.3%
SMILES: C=CCn1c(SCCCC)nc2sc3c(c2c1=O)CC(C)(C)OC3

SMILES: COC(=O)CCCC(=O)n1c2ccccc2c2nnc(SCc3ccccc3C#N)nc21
EC50 (Cannabinoid receptor 2 [3]): 42 nM | solubility kinetic [4]: 3.75 µM (≈ 1.67 µg/mL)

SMILES: N#Cc1ccccc1CSc1nnc2c3ccccc3n(C(=O)N3CCOCC3)c2n1
EC50 (Cannabinoid receptor 2 [3]): 92 nM | solubility kinetic [4]: 10.5 µM (≈ 4.52 µg/mL)

SMILES: N#Cc1ccccc1CSc1nnc2c3ccccc3n(C(=O)C3CCCC3)c2n1
EC50 (Cannabinoid receptor 2 [3]): 49 nM | Ki (Cannabinoid receptor 2 [5]): 320 nM | Ki (Cannabinoid receptor 1 [6]): > 60000 nM

SMILES: N#Cc1ccccc1CSc1nnc2c3ccccc3n(C(=O)c3ccccc3)c2n1
EC50 (Cannabinoid receptor 2 [3]): 113 nM | Ki (Cannabinoid receptor 2 [5]): 300 nM | Ki (Cannabinoid receptor 1 [6]): > 10000 nM | solubility kinetic [4]: 2 µM (≈ 0.843 µg/mL)

SMILES: CCn1c2ccccc2c2nnc(SCc3ccccc3C#N)nc21
EC50 (Cannabinoid receptor 2 [3]): 674 nM

EC50 (Cannabinoid receptor 2 [3]): > 3000 nM
SMILES: Cn1c2ccccc2c2nnc(SCc3ccccc3C#N)nc21

Activity (Cannabinoid receptor 2 [1]): 110% | Activity (Cannabinoid receptor 2 [2]): 129%
SMILES: CCCCCSc1nnc2c3ccccc3n(C)c2n1

SMILES: N#Cc1ccccc1C[S+]([O-])c1nnc2c(n1)[nH]c1ccccc12 (centres undefined)
EC50 (Cannabinoid receptor 2 [3]): 3550 nM

SMILES: Cc1ccccc1-c1cccc2[nH]c3nc(SCc4ccccc4C#N)nnc3c12
EC50 (Cannabinoid receptor 2 [3]): 4300 nM

SMILES: N#Cc1ccccc1CSc1nnc2c3ccccc3n(Cc3ccccc3)c2n1
EC50 (Cannabinoid receptor 2 [3]): 214 nM | EC50 (Cannabinoid receptor 1 [7]): 1550 nM | Ki (Cannabinoid receptor 2 [5]): 11 nM | Ki (Cannabinoid receptor 1 [6]): 61 nM | t1/2 (Liver): < 5 min

EC50 (Cannabinoid receptor 2 [3]): > 3000 nM
SMILES: Cc1ccc(S(=O)(=O)n2c3ccccc3c3nnc(SCc4ccccc4C#N)nc32)cc1

SMILES: N#Cc1ccccc1CSc1nnc2c3ccccc3n(C(=O)c3ccno3)c2n1
EC50 (Cannabinoid receptor 2 [3]): 19 nM | Ki (Cannabinoid receptor 2 [5]): 450 nM | Ki (Cannabinoid receptor 1 [6]): > 60000 nM | solubility kinetic [4]: 6.5 µM (≈ 2.68 µg/mL)

SMILES: N#Cc1ccccc1CSc1nnc2c(n1)[nH]c1cccc(-c3ccsc3)c12
EC50 (Cannabinoid receptor 2 [3]): 1760 nM

SMILES: COc1ccc(C(=O)n2c3ccccc3c3nnc(SCc4ccccc4C#N)nc32)cc1OC
EC50 (Cannabinoid receptor 2 [3]): 160 nM

EC50 (Cannabinoid receptor 2 [3]): > 3000 nM
SMILES: CSc1nnc2c(n1)[nH]c1ccccc12

EC50 (Cannabinoid receptor 2 [3]): > 3000 nM
SMILES: Fc1ccc(CSc2nnc3c(n2)[nH]c2ccccc23)cc1

SMILES: N#Cc1ccccc1CSc1nnc2c3ccccc3n(C(=O)c3ccc(OC(F)(F)F)cc3)c2n1
EC50 (Cannabinoid receptor 2 [3]): 73 nM | Ki (Cannabinoid receptor 2 [5]): 380 nM | Ki (Cannabinoid receptor 1 [6]): > 60000 nM

EC50 (Cannabinoid receptor 2 [3]): > 3000 nM
SMILES: N#Cc1ccccc1CSc1nnc2c3ccccc3n(C(=O)c3ccc(F)cc3C(F)(F)F)c2n1

SMILES: CCCCSc1nnc2c(n1)[nH]c1ccccc12
EC50 (Cannabinoid receptor 2 [3]): 296 nM | solubility kinetic [4]: 2 µM (≈ 0.517 µg/mL) | Activity (Cannabinoid receptor 2 [1]): 57.2% | Activity (Cannabinoid receptor 2 [2]): 52.1%

Activity (Cannabinoid receptor 2 [1]): 117% | Activity (Cannabinoid receptor 2 [2]): 105%
SMILES: CCCCCCSC1=C(C#N)C(c2cccc(Cl)c2)NC(=O)N1 (centres undefined)

EC50 (Cannabinoid receptor 2 [3]): > 3000 nM
SMILES: N#Cc1ccccc1CSc1nnc2c3ccccc3n(S(=O)(=O)c3ccccc3[N+](=O)[O-])c2n1

SMILES: CCCCCCCC1C(=O)NC(=S)N(c2ccccc2)C1=O (centres undefined)
Activity (Cannabinoid receptor 2 [1]): 98.1% | Activity (Cannabinoid receptor 2 [2]): 111%

Activity (Cannabinoid receptor 2 [1]): 44.3% | Activity (Cannabinoid receptor 2 [2]): 47.8%
SMILES: CCCCSc1nnc2c(n1)OC(CC)Nc1ccccc1-2 (centres undefined)

SMILES: N#Cc1cccc(CSc2nnc3c(n2)[nH]c2ccccc23)c1
EC50 (Cannabinoid receptor 2 [3]): 6450 nM | EC50 (Cannabinoid receptor 1 [7]): > 30000 nM

Activity (Cannabinoid receptor 2 [1]): 76% | Activity (Cannabinoid receptor 2 [2]): 102%
SMILES: CCCCCCSc1nnc2c(n1)[nH]c1ccccc12

EC50 (Cannabinoid receptor 2 [3]): > 3000 nM
SMILES: N#Cc1ccccc1CSc1nnc2c(n1)[nH]c1cc(Br)ccc12

Activity (Cannabinoid receptor 2 [1]): 61.6% | Activity (Cannabinoid receptor 2 [2]): 93.5%
SMILES: CCCCSc1nnc(-c2ccccc2N)c(O)n1

EC50 (Cannabinoid receptor 2 [3]): > 3000 nM
SMILES: N#Cc1ccccc1CSc1nnc2c(n1)[nH]c1c(Br)cccc12

SMILES: N#Cc1ccccc1CSc1nnc2c(n1)[nH]c1cccc(Br)c12
EC50 (Cannabinoid receptor 2 [3]): 39 nM | EC50 (Cannabinoid receptor 1 [7]): 20000 nM | Ki (Cannabinoid receptor 2 [5]): 22.5 nM | Ki (Cannabinoid receptor 1 [6]): 3200 nM | t1/2 (Liver): 5 min

SMILES: N#Cc1ccccc1CSc1nnc2c3ccccc3n(C(=O)c3ccco3)c2n1
EC50 (Cannabinoid receptor 2 [3]): 46 nM | Ki (Cannabinoid receptor 2 [5]): 490 nM | Ki (Cannabinoid receptor 1 [6]): > 10000 nM

EC50 (Cannabinoid receptor 2 [3]): > 3000 nM
SMILES: CC(=O)n1c2ccccc2c2nnc(SCc3ccccc3C#N)nc21

SMILES: N#Cc1ccccc1CSc1nnc2c3ccccc3n(CC3CCCCC3)c2n1
EC50 (Cannabinoid receptor 2 [3]): 270 nM | t1/2 (Liver): < 5 min

SMILES: O=C(O)c1ccccc1CSc1nnc2c(n1)[nH]c1ccccc12
EC50 (Cannabinoid receptor 2 [3]): 2180 nM

EC50 (Cannabinoid receptor 2 [3]): > 3000 nM
SMILES: Fc1cccc(F)c1CSc1nnc2c(n1)[nH]c1ccccc12
